Assay results collected from several papers.
Target: Citron Rho-interacting kinase (CIT, Homo sapiens, UniProt O14578)

SMILES	assay	conditions	remaining binding [%]
c1ccc(N2CCN(Cc3nc4ccccc4[nH]3)CC2)nc1	binding, competition with immobilised ligand	1 µM	88
Nc1ncc2c(n1)-c1c([nH]c3ccc(C#CC4CC4)cc13)CCCC2	binding, competition with immobilised ligand	1 µM	88
C[C@H]1CCN(c2nccc(-c3cnn4ncccc34)n2)C1	binding	1 µM	69
O=C(NCCCN1CCOCC1)c1ccc(Nc2nccc(-c3cc4ccccc4s3)n2)cc1	binding, competition with immobilised ligand	1 µM	77
C[C@@H](c1cccc(C#N)c1)n1cc(Cl)cc(C(N)=O)c1=N	cell-free assay, competition with immobilised ligand	1 µM	100
O=C(NCCCN1CCOCC1)c1ccc(Nc2ncc(Cl)c(-c3ccc(Cl)s3)n2)cc1	binding, competition with immobilised ligand	1 µM	63
N[C@@H]1CCN(c2nccc(-c3cnn4ncccc34)n2)C1	binding	1 µM	99
CCOC(=O)c1cc2cc(-c3cc(C(=O)NCc4ccc(C(=O)O)cc4)nn3C)ccc2[nH]1	cell-free assay, competition with immobilised ligand	0.1 µM	100
Cc1cnc(Nc2ccc(C(=O)N3CCC(N4CCCC4)CC3)cc2)nc1-c1cc2ccccc2s1	binding, competition with immobilised ligand	1 µM	65
COc1cnc(Nc2cccc(S(N)(=O)=O)c2)nc1N1CCN(c2ccccc2)CC1	binding, competition with immobilised ligand	1 µM	100
COc1cccc(CNC(=O)c2nc3scc(COCc4ccc(C(=O)O)cc4)c3c(=O)[nH]2)c1	cell-free assay, competition with immobilised ligand	1 µM	100
CC1CCCN1c1nccc(-c2cnn3ncccc23)n1 (stereo not shown)	binding	1 µM	82
CCN1CCN(Cc2ccc(C(=O)Nc3ccc(C)c(Oc4ccc5c(c4)CC(=O)N5)c3)cc2C(F)(F)F)CC1	binding, competition with immobilised ligand	1 µM	65
c1cnn2ncc(-c3ccnc(N4CCC45COC5)n3)c2c1	binding	1 µM	84
COc1cnc(Nc2cccc(S(N)(=O)=O)c2)nc1N1CCN(c2ccccc2)C(=O)C1	binding, competition with immobilised ligand	1 µM	100
CS(=O)(=O)N1CCCC(NC(=O)[C@H](CCC2CCCCC2)NC(=O)c2ccc(CNC(=O)c3cnc4ccccn34)cc2)C1 (stereo partly shown)	cell-free assay, competition with immobilised ligand	0.1 µM	100
O=C(NCC1CCOCC1)c1n[nH]cc1NC(=O)c1c(F)cccc1F	binding, competition with immobilised ligand	1 µM	100
CN(C)c1ncc(F)c(-c2cnn3ncccc23)n1	binding	1 µM	100
CS(=O)(=O)c1cc(C2(NC(=O)c3cncc4c3cnn4-c3ccc(F)cc3)CC2)ccn1	cell-free assay, competition with immobilised ligand	1 µM	100
